Data published in ChEMBL document CHEMBL2157870 (J Med Chem, 2012).
≈ marks a conversion by molar mass, not a printed value.

Tests used:
[1] = test system: HepG2; test: Cytotoxicity against human HepG2 cells at 25 uM after 72 hrs by celltiter-glo assay; type: cell-based; conditions: hepg2, 72 h
[2] = test system: Mus musculus; test: AUC (0 to infinity) in CD1 mouse at 200 mg/kg, po; type: ADME, organism-based, Plasma; set-up: time infinity, dose 200 mg/kg, route oral; conditions: in vivo
In short: (§1)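 Female CD-1 mice, 8 weeks old, were given a single oral gavage dose as a suspension in 0.5% methylcellulose in sterile water. Blood was taken from three mice per time point (5 min–24 hr) into K3EDTA and processed to plasma. After acetonitrile protein precipitation, samples were analysed by LC-MS/MS with a warfarin internal standard. Noncompartmental analysis used linear-up/log-down trapezoidal AUC and at least three non-zero concentrations after Tmax.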

[3] = test system: Mus musculus; test: Cmax in CD1 mouse at 200 mg/kg, po; type: ADME, organism-based; set-up: dose 200 mg/kg, route oral; conditions: in vivo; in short: as §1
[4] = test system: Mus musculus; test: Tmax in CD1 mouse at 200 mg/kg, po; type: ADME, organism-based; set-up: dose 200 mg/kg, route oral; conditions: in vivo; in short: as §1
[5] = test system: Mus musculus; test: Cmax in CD1 mouse at 20 mg/kg, po; type: ADME, organism-based; set-up: dose 20 mg/kg, route oral; conditions: in vivo; in short: as §1
[6] = test system: Plasmodium falciparum; test: Antimalarial activity against Plasmodium falciparum 3D7 after 72 hrs by MSF assay; type: functional, organism-based; conditions: 3D7, 72 h
[7] = target: T1, ATP-sensitive inward rectifier potassium channel 11 (Homo sapiens, UniProt Q14654); test: Inhibition of Kir6.2 by patch clamp assay
T1 sequence (Q14654 whole entry): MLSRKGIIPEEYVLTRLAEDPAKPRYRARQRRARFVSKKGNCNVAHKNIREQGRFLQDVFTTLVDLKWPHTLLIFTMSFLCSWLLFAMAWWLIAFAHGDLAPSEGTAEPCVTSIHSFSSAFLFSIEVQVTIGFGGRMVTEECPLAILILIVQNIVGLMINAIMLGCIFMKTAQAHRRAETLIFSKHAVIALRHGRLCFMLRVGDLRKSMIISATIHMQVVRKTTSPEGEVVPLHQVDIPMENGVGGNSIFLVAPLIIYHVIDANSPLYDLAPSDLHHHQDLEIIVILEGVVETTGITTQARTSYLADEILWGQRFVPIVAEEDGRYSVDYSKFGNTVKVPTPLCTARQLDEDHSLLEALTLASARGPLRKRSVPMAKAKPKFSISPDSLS

[8] = Solubility of the compound in PBS at 10 mM after 18 hrs by UV spectroscopic analysis; type: physicochemical
[9] = Intrinsic clearance in […] mouse liver microsomes at 2 mM; type: ADME, Microsome; conditions: read-out: CLH
[10] = test system: Raji; test: Cytotoxicity against human Raji cells at 25 uM after 72 hrs by celltiter-glo assay; type: cell-based
[11] = Permeability of the compound at 10 uM at pH 7.4 by PAMPA; type: ADME; conditions: pH 7.4, 10 µM
In short: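 PAMPA: diluted compound in system solution buffer at pH 7.4 was placed in the donor well over a GIT-lipid-painted membrane, with acceptor solution buffer in the acceptor well. The sandwich was stirred for 30 min with the aqueous boundary layer set to 40 μm. Triplicate.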

[12] = Apparent volume of distribution during terminal phase in CD1 mouse at 200 mg/kg, po; type: ADME, organism-based; set-up: dose 200 mg/kg, route oral; conditions: in vivo, read-out: Vz/F; in short: as §1
[13] = test system: Plasmodium falciparum; test: Antimalarial activity against Plasmodium falciparum K1 after 72 hrs by MSF assay; type: functional, organism-based; conditions: K1, 72 h
[14] = test system: HEK293; test: Cytotoxicity against human HEK293 cells at 25 uM after 72 hrs by celltiter-glo assay; type: cell-based; conditions: hek293, 72 h
[15] = test system: Mus musculus; test: Tmax in CD1 mouse at 20 mg/kg, po; type: ADME, organism-based; set-up: dose 20 mg/kg, route oral; conditions: in vivo; in short: as §1
[16] = test system: BJ; test: Cytotoxicity against human BJ cells at 25 uM after 72 hrs by celltiter-glo assay; type: cell-based
[17] = test system: Mus musculus; test: AUC (0 to infinity) in CD1 mouse at 20 mg/kg, po; type: ADME, organism-based, Plasma; set-up: time infinity, dose 20 mg/kg, route oral; conditions: in vivo; in short: as §1
[18] = target: T2, CYP2D6 (Homo sapiens, UniProt P10635); test: Inhibition of CYP2D6 in human liver microsomes at 10 uM after 20 mins by LC-MS/MS analysis relative to control; values are per cent of control
[19] = Apparent volume of distribution during terminal phase in CD1 mouse at 20 mg/kg, po; type: ADME, organism-based; set-up: dose 20 mg/kg, route oral; conditions: CD1, mouse, in vivo, read-out: Vz/F; in short: as §1
[20] = target: T2, CYP2D6; test: Inhibition of CYP2D6 in human liver microsomes at 1 uM after 20 mins by LC-MS/MS analysis relative to control; values are per cent of control
[21] = target: Voltage-gated inwardly rectifying potassium channel KCNH2 (Homo sapiens, UniProt Q12809); test: Inhibition of human ERG by patch clamp assay
[22] = Intrinsic clearance in human liver microsomes at 2 mM; type: ADME, Microsome; conditions: read-out: CLH
[23] = test system: Plasmodium berghei; test: Antimalarial activity against Plasmodium berghei NK-65 infected in ICR mouse assessed as survival rate at 100 mg/kg, po administered day 3, 4 and 5 post infection; type: functional
In short: (§2)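 Female Swiss outbred ICR mice, 15–20 g, given 1 X 10^6 P. berghei NK-65 infected red cells from donor mice in plasma at day 0 (modified Thompson's test). Patent infection confirmed by tail blood smear on day 3. Oral single daily doses in 0.5% HEC on days 3, 4, 5. Vehicle controls. Survival recorded daily to day 30. Parasitemia from Giemsa thin films on days 3, 6, 13, 20, 27, counting ≥1000 cells.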

[24] = test system: Plasmodium berghei; test: Antimalarial activity against Plasmodium berghei NK-65 infected in ICR mouse assessed as survival rate at 50 mg/kg, po administered day 3, 4 and 5 post infection; type: functional; in short: as §2

T2 sequence (P10635 whole entry): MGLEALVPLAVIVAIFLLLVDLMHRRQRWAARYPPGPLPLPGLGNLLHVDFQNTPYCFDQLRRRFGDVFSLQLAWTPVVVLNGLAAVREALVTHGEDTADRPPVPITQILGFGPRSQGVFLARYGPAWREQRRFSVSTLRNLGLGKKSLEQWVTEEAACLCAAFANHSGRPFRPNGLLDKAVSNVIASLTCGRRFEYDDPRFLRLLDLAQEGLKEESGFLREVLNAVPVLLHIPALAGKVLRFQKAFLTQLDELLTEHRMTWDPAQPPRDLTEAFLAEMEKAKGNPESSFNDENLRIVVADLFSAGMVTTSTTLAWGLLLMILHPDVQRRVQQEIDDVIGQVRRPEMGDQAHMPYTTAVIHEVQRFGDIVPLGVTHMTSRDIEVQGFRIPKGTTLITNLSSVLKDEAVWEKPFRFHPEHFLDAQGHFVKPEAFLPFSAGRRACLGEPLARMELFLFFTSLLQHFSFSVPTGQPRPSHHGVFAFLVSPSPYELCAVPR
Chain of Voltage-gated inwardly rectifying potassium channel KCNH2 (Q12809 whole entry): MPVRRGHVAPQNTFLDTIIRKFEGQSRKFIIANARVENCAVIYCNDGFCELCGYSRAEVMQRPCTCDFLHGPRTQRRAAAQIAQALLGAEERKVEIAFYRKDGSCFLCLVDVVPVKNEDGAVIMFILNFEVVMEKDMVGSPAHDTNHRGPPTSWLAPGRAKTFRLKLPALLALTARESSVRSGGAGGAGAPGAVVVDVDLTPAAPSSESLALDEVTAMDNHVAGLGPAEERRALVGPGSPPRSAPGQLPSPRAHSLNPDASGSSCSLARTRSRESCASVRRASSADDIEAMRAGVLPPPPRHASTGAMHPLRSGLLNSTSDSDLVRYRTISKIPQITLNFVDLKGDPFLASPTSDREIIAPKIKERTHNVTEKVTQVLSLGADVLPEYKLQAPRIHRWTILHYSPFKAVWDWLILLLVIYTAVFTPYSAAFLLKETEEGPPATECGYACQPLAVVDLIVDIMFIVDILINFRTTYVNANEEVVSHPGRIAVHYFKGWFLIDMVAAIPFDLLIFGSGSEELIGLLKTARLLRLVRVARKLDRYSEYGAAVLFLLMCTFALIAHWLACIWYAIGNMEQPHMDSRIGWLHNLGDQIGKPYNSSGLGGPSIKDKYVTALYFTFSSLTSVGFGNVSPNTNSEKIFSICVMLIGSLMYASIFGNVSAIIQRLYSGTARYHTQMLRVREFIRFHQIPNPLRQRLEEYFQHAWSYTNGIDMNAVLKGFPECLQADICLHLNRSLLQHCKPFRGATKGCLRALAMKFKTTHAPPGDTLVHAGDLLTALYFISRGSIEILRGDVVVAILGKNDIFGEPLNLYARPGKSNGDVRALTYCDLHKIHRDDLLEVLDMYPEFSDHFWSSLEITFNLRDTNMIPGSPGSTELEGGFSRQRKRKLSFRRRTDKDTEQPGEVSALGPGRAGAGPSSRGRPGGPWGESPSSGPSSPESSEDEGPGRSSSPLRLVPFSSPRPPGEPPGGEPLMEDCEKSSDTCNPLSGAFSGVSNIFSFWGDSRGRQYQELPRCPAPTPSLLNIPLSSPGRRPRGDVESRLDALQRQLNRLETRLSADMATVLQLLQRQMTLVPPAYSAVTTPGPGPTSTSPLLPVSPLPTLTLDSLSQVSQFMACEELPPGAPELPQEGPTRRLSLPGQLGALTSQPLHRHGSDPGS

AUC [2] [µM·h] | Cmax [3] [nM] | Tmax [4] [h] | Cmax [5] [nM] | EC90 [6] [nM] | solubility at 18 h, 10000 µM [8] [µM] | Vd/F [12] [L/kg] | EC90 [13] [nM] | Tmax [15] [h] | SMILES | Activity [1] | IC50 [7] [nM] | Activity [10] | Activity [14] | Activity [16] | % activity remaining at 20 min, 10 µM [18] [%] | permeability ([11]; BLD = below limit of detection) | % activity remaining at 20 min, 1 µM [20] [%] | further results
6.17 | 908 | 1 | 98.7 | 660 | 0.2 (≈ 0.111 µg/mL) | 276 | 310 | 1 | O=C(CCc1ccccc1)c1cc(F)ccc1OCC(O)CN1CCN(C(c2ccccc2)c2ccccc2)CC1 (configuration not stated) | Non-toxic | > 5000 | Non-toxic | Non-toxic | Non-toxic | – | – | – | CLint scaled [9]: 34 mL/min/kg; permeability [11]: 0.8 ×10⁻⁶ cm/s
3.75 | 481 | 1 | 434 | 2200 | 0.2 (≈ 0.0923 µg/mL) | 982 | 420 | 1 | O=C(CCc1ccccc1)c1cc(F)ccc1OCC(O)CN1CCC(c2ccccc2)CC1 (configuration not stated) | Non-toxic | – | Non-toxic | Non-toxic | Non-toxic | 34 | BLD | 73 | AUC [17]: 1.6 µM·h; Vd/F [19]: 224 L/kg; EC50 [6]: 1330 nM; EC50 [13]: 260 nM
– | – | – | – | – | – | – | – | – | CCN(CC)CCCC(C)Nc1ccnc2cc(Cl)ccc12 (configuration not stated) [CHLOROQUINE] | – | – | – | – | – | – | – | – | MST [23]: 22 days; MST [24]: 17 days

SMILES | AUC [2] [µM·h] | Cmax [3] [nM] | Tmax [4] [h] | Cmax [5] [nM] | EC90 [6] [nM] | solubility at 18 h, 10000 µM [8] [µM] | Vd/F [12] [L/kg] | EC90 [13] [nM] | Tmax [15] [h] | Activity [1] | IC50 [7] [nM] | Activity [10] | Activity [14] | Activity [16] | % activity remaining at 20 min, 10 µM [18] [%] | permeability ([11]; BLD = below limit of detection) | % activity remaining at 20 min, 1 µM [20] [%] | further results
Cc1ccc(N2CCN(CC(O)COc3ccccc3C(=O)CCc3ccccc3)CC2)cc1 (configuration not stated) | 6.49 | 866 | 0.5 | 302 | 1300 | 2.2 (≈ 1.01 µg/mL) | 272 | 640 | 8 | Non-toxic | > 5000 | Non-toxic | Non-toxic | Non-toxic | 71 | BLD | 92 | IC50 [21]: 4310 nM; CLint scaled [22]: 38 mL/min/kg
